For two compounds, IC50, Activity and bioavailability results are on record in ChEMBL document CHEMBL3526095, “Characterization of the in vitro and in vivo metabolism and disposition and cytochrome P450 inhibition/induction profile of saxagliptin in human” (Drug Metab Dispos, 2012).

In data set [1] the target is T1, Cytochrome P450 2B6 (Homo sapiens, UniProt P20813).
T1 sequence (P20813 whole entry): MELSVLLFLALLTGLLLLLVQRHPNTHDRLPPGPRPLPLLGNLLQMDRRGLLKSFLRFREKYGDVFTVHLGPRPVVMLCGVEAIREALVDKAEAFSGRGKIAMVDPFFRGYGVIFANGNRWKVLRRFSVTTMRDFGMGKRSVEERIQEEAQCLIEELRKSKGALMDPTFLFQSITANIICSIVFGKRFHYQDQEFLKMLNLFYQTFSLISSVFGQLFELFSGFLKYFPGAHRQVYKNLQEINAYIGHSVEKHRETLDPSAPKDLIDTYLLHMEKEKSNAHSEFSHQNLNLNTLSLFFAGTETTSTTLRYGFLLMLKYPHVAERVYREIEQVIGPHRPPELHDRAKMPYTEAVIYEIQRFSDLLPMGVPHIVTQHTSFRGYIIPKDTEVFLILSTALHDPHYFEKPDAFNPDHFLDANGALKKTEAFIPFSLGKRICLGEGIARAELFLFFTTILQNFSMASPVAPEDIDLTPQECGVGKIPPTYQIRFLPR
In words: Inhibition of CYP2B6 in human liver microsomes assessed as bupropion hydroxylation after 3 mins by LC-MS/MS analysis in presence of NADPH. Format: ADME. Summed up: (§1)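 Pooled HLM from 15 donors, probe substrate near its experimentally determined level, in 100 mM phosphate buffer pH 7.4 at 37°C. Saxagliptin tested at 0.1–50 µM, M2 at 0.1–200 µM. Direct inhibition: 3-min equilibration, then reaction started with 1 mM NADPH. Time-dependent inhibition: 15-min preincubation with or without NADPH, then substrate added.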

The target in data set [2] is T2, Cytochrome P450 2C8 (Homo sapiens, UniProt P10632).
T2 sequence (P10632 whole entry): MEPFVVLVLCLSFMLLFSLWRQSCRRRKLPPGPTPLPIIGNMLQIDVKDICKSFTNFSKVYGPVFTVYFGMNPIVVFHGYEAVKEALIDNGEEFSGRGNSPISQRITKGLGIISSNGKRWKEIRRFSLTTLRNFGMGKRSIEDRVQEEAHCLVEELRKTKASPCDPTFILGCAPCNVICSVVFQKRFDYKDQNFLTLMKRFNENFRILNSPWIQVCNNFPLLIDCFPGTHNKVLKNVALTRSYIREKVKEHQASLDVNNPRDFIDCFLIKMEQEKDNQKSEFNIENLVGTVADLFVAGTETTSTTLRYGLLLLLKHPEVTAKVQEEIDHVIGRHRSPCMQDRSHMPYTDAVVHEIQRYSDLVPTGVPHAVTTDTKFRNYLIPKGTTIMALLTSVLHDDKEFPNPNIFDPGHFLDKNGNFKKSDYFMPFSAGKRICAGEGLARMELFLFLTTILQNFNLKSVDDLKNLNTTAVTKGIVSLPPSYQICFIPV
Briefly: Inhibition of CYP2C8 in human liver microsomes assessed as paclitaxel 6alpha-hydroxylation after 3 mins by LC-MS/MS analysis in presence of NADPH. Type of data set: ADME. Summed up:
as §1
For orientation: Liver microsomes are vesicles of endoplasmic reticulum, rich in cytochrome P450 enzymes.

Data set [3] concerns the target T3, Cytochrome P450 2C9 (Homo sapiens, UniProt P11712). Briefly: Inhibition of CYP2C9 in human liver microsomes assessed as paclitaxel 6alpha-hydroxylation after 3 mins by LC-MS/MS analysis in presence of NADPH. Format: ADME. The note with it: in the assay text read “tolbutamide hydroxylation” for “paclitaxel 6alpha-hydroxylation”. Summed up:
as §1

In data set [4] the target is T4, Cytochrome P450 2C19 (Homo sapiens, UniProt P33261). In words: Inhibition of CYP2C19 in human liver microsomes assessed as (S)-mephenytoin 4'-hydroxylation after 3 mins by LC-MS/MS analysis. Type of data set: ADME. Summed up: as §1
The target in data set [5] is T5, Cytochrome P450 2D6 (Homo sapiens, UniProt P10635). In words: Inhibition of CYP2D6 in human liver microsomes assessed as bufuralol 1'-hydroxylation after 3 mins by LC-MS/MS analysis. Format: ADME.
In data set [6] the target is T6, Cytochrome P450 2E1 (Homo sapiens, UniProt P05181). In words: Inhibition of CYP2E1 in human liver microsomes assessed as chlorzoxazone 6-hydroxylation after 3 mins by LC-MS/MS analysis in presence of NADPH. Type of data set: ADME.
The target in data set [7] is T1, Cytochrome P450 2B6. In words: Inhibition of CYP2B6 in human liver microsomes assessed as bupropion hydroxylation preincubated for 15 mins by LC-MS/MS analysis in presence of NADPH. Format: ADME. Summed up: as §1
Data set [8] concerns the target T2, Cytochrome P450 2C8. In words: Inhibition of CYP2C8 in human liver microsomes assessed as paclitaxel 6alpha-hydroxylation preincubated for 15 mins by LC-MS/MS analysis in presence of NADPH. Format: ADME. Summed up: as §1
For data set [9], the target named is T3, Cytochrome P450 2C9. Briefly: Inhibition of CYP2C9 in human liver microsomes assessed as paclitaxel 6alpha-hydroxylation preincubated for 15 mins by LC-MS/MS analysis in presence of NADPH. Type of data set: ADME. The note with it: in the assay text read “tolbutamide hydroxylation” for “paclitaxel 6alpha-hydroxylation”. Put shortly:
as §1

The target of data set [10] is T4, Cytochrome P450 2C19. Briefly: Inhibition of CYP2C19 in human liver microsomes assessed as (S)-mephenytoin 4'-hydroxylation preincubated for 15 mins by LC-MS/MS analysis. Type of data set: ADME. Summed up:
as §1

Data set [11] deals with T5, Cytochrome P450 2D6. In words: Inhibition of CYP2D6 in human liver microsomes assessed as bufuralol 1'-hydroxylation preincubated for 15 mins by LC-MS/MS analysis. Format: ADME. Put shortly: (§2)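 Time-dependent format. Pooled human liver microsomes (15 donors) were preincubated 15 min at 37°C with test compound, with and without 1 mM NADPH. The probe substrate was then added at the same concentration as in the direct assay.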

In data set [12] the target is T6, Cytochrome P450 2E1. Briefly: Inhibition of CYP2E1 in human liver microsomes assessed as chlorzoxazone 6-hydroxylation preincubated for 15 mins by LC-MS/MS analysis in presence of NADPH. Format: ADME. Put shortly:
as §2

Data set [13] has as its target Cytochrome P450 3A4 (Homo sapiens, UniProt P08684). Briefly: Inhibition of CYP3A4 in human liver microsomes assessed as midazolam 1'-hydroxylation preincubated for 15 mins by LC-MS/MS analysis. Format: ADME.
Data set [14] concerns Hepatocyte. In words: Cytotoxicity against human hepatocytes up to 100 uM by lactate dehydrogenase assay. Format: cell-based.
The subject of data set [15] is Hepatocyte. In words: Induction of CYP2B6 mRNA expression in human hepatocytes assessed as bupropion hydroxylation up to 100 uM by LC-MS/MS analysis. Type of data set: ADME, cell-based. Put shortly: (§3)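 Primary hepatocytes from three donors treated once daily for 3 days: saxagliptin 0.2–25 µM, M2 0.2–100 µM, 0.1% DMSO as vehicle. Microsomal activity assayed by LC-MS/MS: phenacetin 100 µM with 0.02 mg/ml protein (CYP1A2), bupropion 250 µM with 0.02 mg/ml (CYP2B6), testosterone 200 µM with 0.01 mg/ml (CYP3A4). mRNA measured by TaqMan qPCR as 2^ΔCT relative to endogenous control and DMSO.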

In data set [16] the test system is Hepatocyte. Briefly: Cytotoxicity against human hepatocytes up to 25 uM by lactate dehydrogenase assay. Type of data set: cell-based.
For data set [17], the system named is Hepatocyte. Briefly: Induction of CYP1A2 mRNA expression in human hepatocytes assessed as phenacetin O-deethylation up to 25 uM by LC-MS/MS analysis. Format: ADME, cell-based. Summed up: as §3
A short description of data set [18]: Oral bioavailability in dog. Type of data set: ADME, organism-based, Canis lupus familiaris. Conditions: in vivo; call rule not given here.
Data set [19] can be described thus: Oral bioavailability in monkey. Format: ADME, organism-based, Macaca mulatta. The note with it: rhesus monkey, in vivo.

The structures appear in SMILES notation.

T5 sequence (P10635 whole entry): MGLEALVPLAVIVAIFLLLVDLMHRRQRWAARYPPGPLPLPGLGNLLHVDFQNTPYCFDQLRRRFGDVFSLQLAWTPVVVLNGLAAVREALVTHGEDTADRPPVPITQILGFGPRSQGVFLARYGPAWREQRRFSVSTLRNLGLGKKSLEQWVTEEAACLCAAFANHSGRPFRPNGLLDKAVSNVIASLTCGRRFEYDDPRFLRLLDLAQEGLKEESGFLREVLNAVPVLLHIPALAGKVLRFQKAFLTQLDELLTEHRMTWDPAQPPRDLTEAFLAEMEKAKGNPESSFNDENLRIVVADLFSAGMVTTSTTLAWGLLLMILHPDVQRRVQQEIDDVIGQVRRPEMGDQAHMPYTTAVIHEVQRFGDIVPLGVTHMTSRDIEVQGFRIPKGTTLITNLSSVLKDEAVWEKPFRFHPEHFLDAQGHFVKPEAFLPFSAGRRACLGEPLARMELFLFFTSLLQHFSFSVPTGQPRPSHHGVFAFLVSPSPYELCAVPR
T6 sequence (P05181 whole entry): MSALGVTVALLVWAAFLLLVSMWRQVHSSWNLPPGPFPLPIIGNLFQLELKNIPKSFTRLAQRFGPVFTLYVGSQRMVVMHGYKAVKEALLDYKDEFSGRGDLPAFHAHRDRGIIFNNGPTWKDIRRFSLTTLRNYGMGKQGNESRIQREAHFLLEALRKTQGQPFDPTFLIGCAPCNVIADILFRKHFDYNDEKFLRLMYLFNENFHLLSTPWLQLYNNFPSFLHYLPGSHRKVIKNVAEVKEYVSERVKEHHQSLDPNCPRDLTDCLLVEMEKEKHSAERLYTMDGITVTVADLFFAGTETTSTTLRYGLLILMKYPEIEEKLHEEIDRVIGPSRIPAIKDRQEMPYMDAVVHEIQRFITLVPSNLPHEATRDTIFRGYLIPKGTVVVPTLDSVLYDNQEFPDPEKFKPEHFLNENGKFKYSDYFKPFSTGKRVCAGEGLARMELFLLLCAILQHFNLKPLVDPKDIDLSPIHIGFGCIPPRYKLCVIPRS
T3 sequence (P11712 whole entry): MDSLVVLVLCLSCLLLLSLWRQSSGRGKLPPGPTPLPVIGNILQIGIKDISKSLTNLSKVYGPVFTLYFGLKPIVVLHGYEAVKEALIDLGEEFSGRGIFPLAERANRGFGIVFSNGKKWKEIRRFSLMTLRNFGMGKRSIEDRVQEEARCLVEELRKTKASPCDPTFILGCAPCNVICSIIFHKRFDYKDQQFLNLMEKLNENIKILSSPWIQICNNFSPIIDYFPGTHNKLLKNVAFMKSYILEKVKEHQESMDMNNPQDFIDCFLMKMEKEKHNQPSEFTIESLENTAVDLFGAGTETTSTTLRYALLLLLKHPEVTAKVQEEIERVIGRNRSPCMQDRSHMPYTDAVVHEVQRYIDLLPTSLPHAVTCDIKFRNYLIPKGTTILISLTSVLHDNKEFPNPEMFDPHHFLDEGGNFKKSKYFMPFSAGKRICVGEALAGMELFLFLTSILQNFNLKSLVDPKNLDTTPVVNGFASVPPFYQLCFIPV
T4 sequence (P33261 whole entry): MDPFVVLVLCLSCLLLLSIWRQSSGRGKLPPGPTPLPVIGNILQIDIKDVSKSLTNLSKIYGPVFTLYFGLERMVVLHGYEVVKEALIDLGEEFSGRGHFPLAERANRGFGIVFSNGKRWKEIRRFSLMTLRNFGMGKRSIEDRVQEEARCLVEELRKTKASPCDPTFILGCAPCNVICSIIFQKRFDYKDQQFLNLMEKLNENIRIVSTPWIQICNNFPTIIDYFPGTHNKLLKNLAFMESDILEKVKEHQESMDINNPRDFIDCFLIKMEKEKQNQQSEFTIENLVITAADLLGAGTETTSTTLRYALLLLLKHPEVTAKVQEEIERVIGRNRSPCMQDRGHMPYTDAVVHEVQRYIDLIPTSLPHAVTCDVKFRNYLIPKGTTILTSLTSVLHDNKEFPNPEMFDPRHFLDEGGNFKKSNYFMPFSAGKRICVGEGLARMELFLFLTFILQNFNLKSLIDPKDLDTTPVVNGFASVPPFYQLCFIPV
Sequence of Cytochrome P450 3A4 (P08684 whole entry): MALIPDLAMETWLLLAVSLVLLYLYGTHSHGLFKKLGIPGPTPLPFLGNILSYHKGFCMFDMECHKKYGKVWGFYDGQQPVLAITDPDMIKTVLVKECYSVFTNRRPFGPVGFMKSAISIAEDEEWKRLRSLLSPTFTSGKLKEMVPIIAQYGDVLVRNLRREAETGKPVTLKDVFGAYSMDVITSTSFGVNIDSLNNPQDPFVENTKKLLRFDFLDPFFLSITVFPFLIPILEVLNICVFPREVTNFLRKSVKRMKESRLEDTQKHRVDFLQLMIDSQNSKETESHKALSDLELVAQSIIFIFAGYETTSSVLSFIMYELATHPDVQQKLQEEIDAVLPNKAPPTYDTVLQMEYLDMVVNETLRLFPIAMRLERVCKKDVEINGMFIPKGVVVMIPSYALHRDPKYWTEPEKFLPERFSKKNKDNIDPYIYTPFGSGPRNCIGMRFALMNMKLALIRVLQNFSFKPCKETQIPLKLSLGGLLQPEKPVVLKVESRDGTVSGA

The IC50 is the concentration that inhibits the measured activity by half. With `N#C[C@@H]1C[C@@H]2C[C@@H]2N1C(=O)[C@@H](N)C12CC3CC(O)(CC(O)(C3)C1)C2`, the IC50 in data set [1], in [2], in [3], in [4], in data set [5] and in data set [6] was > 200 µM each time. Further, the IC50 in data set [7], in data set [8], in [9], in data set [10], in data set [11] and in data set [12] was > 200 µM in each case. In data set [13], the concentration for half-maximal inhibition (IC50) is > 200 µM. In addition, the Activity entry in data set [14] was “Non-toxic”; in data set [15], “Not Active”.

By bioavailability is commonly meant the share of a dose that reaches the circulation, judged against a reference dose that is usually intravenous. On to `N#C[C@@H]1C[C@@H]2C[C@@H]2N1C(=O)[C@@H](N)C12CC3CC(CC(O)(C3)C1)C2` [SAXAGLIPTIN ANHYDROUS], for which the IC50 in [1], in data set [2], in [3], in data set [4], in [5] and in data set [6] was > 50 µM in each case. The IC50 in [7], in data set [8], in [9], in data set [10], in [11] and in [12] was > 50 µM throughout. The Activity entry in [16] was “Non-toxic”; in data set [17], “Not Active”. The bioavailability in [18] was found to be 76%; in data set [19] it was 51%.
